hERG protect – compounds protecting human hERG from proarrhythmic drug block. Q12809. CHO-hERG, FluxOR thallium flux, dofetilide IC70 present. activation (rescue from dofetilide block), less the hit threshold, % at 10 µM. actives 0.51% (n = 310,000);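 active = activation above the mean of controls blocked by dofetilide plus 5 SD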;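 also: thallium influx through hERG after potassium depolarization seen as dye fluorescence rise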
KCNQ1 act – human KCNQ1 channel potentiation or activation; CHO-K1 KCNQ1, thallium flux FluxOR fluorescence; hits give high values; P51787; B-score at 10 µM; actives 0.35% (n = 310,000);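 active = fluorescence ratio B-score, a plate-corrected score, at least three library SD, with initial intensity B-score within 5 SD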
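Doses: Single concentration per compound, DMSO matched to controls | Test system: KCNQ1-transfected CHO-K1 cells | Timing: 90 min dye loading and 20 min compound exposure, both at room temperature | Measured by: Kinetic FluxOR thallium fluorescence, 10-s 1-Hz baseline, 110-s post-stimulus read | Medium: Assay buffer with matched DMSO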
KCNK9 inh – human KCNK9 channel inhibition | B-score at 10 µM | actives 1.2% (n = 310,000) | Q9NPC2 | HEK293 KCNK9, FluxOR thallium flux fluorescence; hits give low values;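 active = ratio B-score over 3 SD below the library mean, with starting fluorescence within 5 SD of its mean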;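 also: negative B-score means less thallium flux so channel inhibition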
KCNK3 inh – human KCNK3 channel inhibition, primary screen; actives 0.84% (n = 340,000); CHO-KCNK3 thallium flux, FluxOR fluorescence; hits give low values; B-score at 10 µM; O14649; AID 602410;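 active = B-score under library mean minus 4 SD, starting fluorescence ratio at most library mean plus 5 SD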;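 also: more negative B-score means stronger inhibition of thallium flux through KCNK3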
KCNQ1 inh – inhibitors of human KCNQ1 potassium channel. P51787. CHO-K1 KCNQ1, FluxOR thallium flux fluorescence; hits give high values. B-score at 10 µM. actives 1.3% (n = 310,000). AID 2642;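 active = compounds whose thallium flux B-score, printed positive for inhibition, exceeds three library SD while starting fluorescence stays within three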;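 also: channel opened by potassium depolarization with thallium stimulus after 20 min compound exposure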
KCNK9 inh conf – human KCNK9 inhibitor confirmation. shares compounds with KCNK9 inh. HEK293 KCNK9 cells, FluxOR thallium flux fluorescence. inhibition, % at 10 µM. actives 43% (n = 4,900);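 active = thallium signal inhibited by more than 5 SD of the compound-free buffer control wells, on both duplicate plates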;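 also: 0% = assay buffer control wells without compound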
Kir2-1 spec – mouse Kir2.1 off-target activity of KCNK9 modulators; shares compounds with KCNK9 inh; actives 4% (n = 4,900); inhibition, % at 10 µM; AID 492993; Kir2.1 cells, FluxOR thallium flux fluorescence;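 active = thallium signal drop more than 5 SD beyond the mean of the no-compound control wells, seen in both duplicate plates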;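 also: signal is fluorescence rise after thallium addition divided by baseline fluorescence; plate controls were assay buffer only for no effect and full block by chlorpromazine control for full effect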
Target sequence (P35561 whole entry, looked up): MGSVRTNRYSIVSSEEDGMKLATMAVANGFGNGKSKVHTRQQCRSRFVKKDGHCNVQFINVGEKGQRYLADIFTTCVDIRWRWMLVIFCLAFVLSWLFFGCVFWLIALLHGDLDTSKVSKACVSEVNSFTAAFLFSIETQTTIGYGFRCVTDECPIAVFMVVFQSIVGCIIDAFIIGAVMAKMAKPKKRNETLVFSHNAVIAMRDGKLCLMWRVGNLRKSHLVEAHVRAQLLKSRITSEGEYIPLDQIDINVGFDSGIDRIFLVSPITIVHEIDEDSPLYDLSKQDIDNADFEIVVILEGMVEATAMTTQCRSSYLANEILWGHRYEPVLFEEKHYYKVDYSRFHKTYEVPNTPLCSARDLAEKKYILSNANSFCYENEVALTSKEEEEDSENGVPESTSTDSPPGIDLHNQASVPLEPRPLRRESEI
HEK293 Tl ctr – non-induced cell nonspecific activity of KCNK9 modulators | inhibition, % at 10 µM | non-induced KCNK9-HEK293, FluxOR thallium flux | actives 40% (n = 4,900) | shares compounds with KCNK9 inh;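 active = thallium signal drop beyond 5 SD of the untreated control mean, on both duplicate plates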;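 also: plate controls were buffer only IC0 wells for no effect and SID17386958 at its maximal inhibitory level for full effect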
The depositor's hits bear a star. Sampled rows, rich in hits. Any-hit rate of the full collection: about 3.1%.

What do the screens show for `Cc1ccc(-c2csc3ncnc(SCc4ccc(C(=O)O)cc4)c23)cc1`?
hERG protect: 14.8*; KCNQ1 act: 33*; KCNK9 inh: inactive; KCNK3 inh: inactive; KCNQ1 inh: inactive; KCNK9 inh conf: inactive; Kir2-1 spec: inactive; HEK293 Tl ctr: inactive

How did CC(C)Cc1nc2sc3c(c2c(=O)n1N)CC(C)(C)OC3 do in these assays?
hERG protect: -8.2; KCNQ1 act: inactive; KCNK9 inh: inactive; KCNK3 inh: inactive; KCNQ1 inh: inactive

What do the screens show for `COCCN1C(=O)c2cc(C(=O)Nc3ccc(C)c(F)c3)ccc2C1Nc1ccc(C)c(F)c1` (stereo not given)?
hERG protect: -5.6; KCNQ1 act: inactive; KCNK9 inh: inactive; KCNK3 inh: inactive; KCNQ1 inh: inactive

Results for Cc1ccsc1C(=O)N1CCCC(N2CCN(c3cccc(Cl)c3)CC2)C1 (stereo not given) ?
hERG protect: -9.2; KCNQ1 act: inactive; KCNK9 inh: inactive; KCNK3 inh: inactive; KCNQ1 inh: inactive

How did COc1cccc(NC(=O)c2sc3nc(N4CCOCC4)c4c(c3c2N)CCCC4)c1 do in these assays?
hERG protect: -16.1; KCNQ1 act: inactive; KCNK9 inh: -11*; KCNK3 inh: inactive; KCNQ1 inh: inactive; KCNK9 inh conf: inactive; Kir2-1 spec: inactive; HEK293 Tl ctr: inactive

What do the screens show for `CCCCN(C)CCNC(=O)Cn1ncc2c(=O)oc3ccc(C)cc3c21`?
hERG protect: -14.3; KCNQ1 act: inactive; KCNK9 inh: inactive; KCNK3 inh: inactive; KCNQ1 inh: inactive

How did CCCCn1c(SCC(=O)c2ccccc2)nc2ccsc2c1=O do in these assays?
hERG protect: -7.4; KCNQ1 act: inactive; KCNK9 inh: -15.8*; KCNK3 inh: inactive; KCNQ1 inh: inactive; KCNK9 inh conf: 30.0%*; Kir2-1 spec: inactive; HEK293 Tl ctr: 28.0%*

Results for CCCCN(C(=O)c1c(C)noc1C)c1c(N)n(CCC)c(=O)[nH]c1=O ?
KCNK3 inh: inactive

What do the screens show for `CCc1nc(N2CCC(C)CC2)c2oc3ccccc3c2n1`?
hERG protect: -11.3; KCNQ1 act: inactive; KCNK9 inh: -13.8*; KCNK3 inh: inactive; KCNQ1 inh: inactive; KCNK9 inh conf: 46.5%*; Kir2-1 spec: inactive; HEK293 Tl ctr: 36.0%*

What do the screens show for `O=C(C1CC(c2cccc(Br)c2)=NO1)N1CCc2ccccc2C1` (stereo not given)?
hERG protect: -8.8; KCNQ1 act: inactive; KCNK9 inh: inactive; KCNK3 inh: inactive; KCNQ1 inh: inactive; KCNK9 inh conf: inactive; Kir2-1 spec: inactive; HEK293 Tl ctr: inactive

Results for COc1ccc(-c2csc(Nc3ccc(S(=O)(=O)Nc4cc(C)on4)cc3)n2)cc1C ?
hERG protect: -38.4; KCNQ1 act: inactive; KCNK9 inh: -8.74*; KCNK3 inh: inactive; KCNQ1 inh: inactive; KCNK9 inh conf: 55.5%*; Kir2-1 spec: inactive; HEK293 Tl ctr: inactive

What do the screens show for `Cc1onc(-c2ccccc2Cl)c1C(=O)Nc1cccc2cccnc12`?
hERG protect: -9.6; KCNQ1 act: inactive; KCNK9 inh: -12.7*; KCNK3 inh: inactive; KCNQ1 inh: 6*; KCNK9 inh conf: 47.0%*; Kir2-1 spec: inactive; HEK293 Tl ctr: 45.0%*

Results for CCSc1nnc([C@H](C)NC(=O)OC(C)(C)C)o1 ?
hERG protect: -8.8; KCNQ1 act: inactive; KCNK9 inh: inactive; KCNK3 inh: inactive; KCNQ1 inh: inactive

Results for CCCCCCCCCCCC(=O)NC(Cc1ccc(OC)c([N+](=O)[O-])c1)C(=O)O (stereo not given) ?
hERG protect: -12.8; KCNQ1 act: inactive; KCNK9 inh: inactive; KCNK3 inh: inactive; KCNQ1 inh: inactive; KCNK9 inh conf: inactive; Kir2-1 spec: inactive; HEK293 Tl ctr: inactive
